Assays:
HL-60 = experiment: Induction of transglutaminase (TGase) activity in HL-60 cells; details: Homo sapiens
Mus musculus = species on record: Mus musculus; experiment: Inhibition of Chondrogenesis in day 11 embryonic limb bud cells; details: 264 h
[1] = target: T1, Retinoic acid receptor beta (Mus musculus, UniProt P22605); experiment: Dissociation constant for binding to Retinoic acid receptor beta;NA=not active
T1 sequence (P22605 whole entry): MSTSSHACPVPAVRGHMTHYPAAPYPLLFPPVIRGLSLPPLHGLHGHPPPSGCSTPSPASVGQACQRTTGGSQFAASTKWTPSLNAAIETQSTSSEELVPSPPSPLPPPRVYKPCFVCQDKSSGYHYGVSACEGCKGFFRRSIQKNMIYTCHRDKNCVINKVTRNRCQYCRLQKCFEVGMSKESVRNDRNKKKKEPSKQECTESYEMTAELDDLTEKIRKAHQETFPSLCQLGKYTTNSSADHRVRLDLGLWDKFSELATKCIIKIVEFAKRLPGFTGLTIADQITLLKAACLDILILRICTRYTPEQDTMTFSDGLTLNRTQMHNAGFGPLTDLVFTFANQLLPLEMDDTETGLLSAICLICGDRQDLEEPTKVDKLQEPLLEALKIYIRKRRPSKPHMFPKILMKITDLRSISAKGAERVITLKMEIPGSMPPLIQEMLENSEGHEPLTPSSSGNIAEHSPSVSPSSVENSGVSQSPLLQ
Outline: (§1)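 Competitive binding assays against each receptor subtype, with Kd values taken from competition.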

[2] = target: T2, Retinoic acid receptor alpha (Mus musculus, UniProt P11416); experiment: Dissociation constant for binding to Retinoic acid receptor alpha;NA=not active; outline: as §1
T2 sequence (P11416 whole entry): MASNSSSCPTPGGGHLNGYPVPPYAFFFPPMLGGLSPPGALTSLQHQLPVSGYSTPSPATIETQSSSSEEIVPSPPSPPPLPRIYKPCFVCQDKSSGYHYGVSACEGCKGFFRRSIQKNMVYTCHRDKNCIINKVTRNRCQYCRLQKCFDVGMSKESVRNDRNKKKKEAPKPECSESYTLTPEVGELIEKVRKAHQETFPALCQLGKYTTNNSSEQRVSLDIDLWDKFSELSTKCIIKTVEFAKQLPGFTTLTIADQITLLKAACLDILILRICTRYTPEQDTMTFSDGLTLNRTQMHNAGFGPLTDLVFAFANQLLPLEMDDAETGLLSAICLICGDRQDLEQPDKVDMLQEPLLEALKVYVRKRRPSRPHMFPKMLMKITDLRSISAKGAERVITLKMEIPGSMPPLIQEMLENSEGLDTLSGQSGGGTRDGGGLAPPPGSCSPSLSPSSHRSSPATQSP

[3] = target: T3, Retinoic acid receptor gamma (Mus musculus, UniProt P18911); experiment: Dissociation constant for binding to Retinoic acid receptor gamma;NA=not active; outline: as §1
T3 sequence (P18911 whole entry): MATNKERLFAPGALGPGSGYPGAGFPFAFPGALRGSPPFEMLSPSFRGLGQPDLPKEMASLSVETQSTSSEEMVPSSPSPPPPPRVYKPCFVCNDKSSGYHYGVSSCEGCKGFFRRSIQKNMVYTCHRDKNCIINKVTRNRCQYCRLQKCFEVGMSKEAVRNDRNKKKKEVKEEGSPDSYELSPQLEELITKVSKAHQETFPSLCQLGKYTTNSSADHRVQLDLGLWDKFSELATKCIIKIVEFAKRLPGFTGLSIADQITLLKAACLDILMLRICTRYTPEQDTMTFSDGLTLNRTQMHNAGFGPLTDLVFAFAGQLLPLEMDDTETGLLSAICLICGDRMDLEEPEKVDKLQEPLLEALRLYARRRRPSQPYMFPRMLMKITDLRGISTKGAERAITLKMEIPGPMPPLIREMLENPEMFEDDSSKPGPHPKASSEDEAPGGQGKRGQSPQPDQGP

[4] = target: T3, Retinoic acid receptor gamma; experiment: Dissociation constant for binding to Retinoic acid receptor gamma; outline: as §1
[5] = target: T4, Retinoic acid receptor gamma (Homo sapiens, UniProt P13631); experiment: Transcriptional activation of Retinoic acid receptor RAR gamma; design: species or system Cercopithecidae
T4 sequence (P13631 whole entry): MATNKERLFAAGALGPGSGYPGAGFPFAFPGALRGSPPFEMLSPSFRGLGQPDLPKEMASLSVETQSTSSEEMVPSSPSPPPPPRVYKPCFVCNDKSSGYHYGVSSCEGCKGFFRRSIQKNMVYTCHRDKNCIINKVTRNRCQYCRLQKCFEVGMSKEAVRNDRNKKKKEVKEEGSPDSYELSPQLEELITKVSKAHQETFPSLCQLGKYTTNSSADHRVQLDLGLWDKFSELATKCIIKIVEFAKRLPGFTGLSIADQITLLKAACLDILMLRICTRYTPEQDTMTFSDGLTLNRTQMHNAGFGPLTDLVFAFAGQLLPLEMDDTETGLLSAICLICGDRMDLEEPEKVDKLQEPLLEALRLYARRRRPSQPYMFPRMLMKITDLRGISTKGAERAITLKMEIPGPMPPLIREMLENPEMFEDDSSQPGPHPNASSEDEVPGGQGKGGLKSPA
Outline: (§2)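 CV-1 cells transiently cotransfected with the receptor construct and a reporter gene, with induced transcription measured. Activity is normalized to all-trans RA. EC50 is the concentration giving 50% of maximal observed response, from a single experiment in triplicate.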

[6] = target: T5, Retinoic acid receptor RXR-alpha (Homo sapiens, UniProt P19793); experiment: Transcriptional activation of Retinoid X receptor RXR alpha;NA=not active; design: species or system Cercopithecidae; outline: as §2
T5 sequence (P19793 whole entry): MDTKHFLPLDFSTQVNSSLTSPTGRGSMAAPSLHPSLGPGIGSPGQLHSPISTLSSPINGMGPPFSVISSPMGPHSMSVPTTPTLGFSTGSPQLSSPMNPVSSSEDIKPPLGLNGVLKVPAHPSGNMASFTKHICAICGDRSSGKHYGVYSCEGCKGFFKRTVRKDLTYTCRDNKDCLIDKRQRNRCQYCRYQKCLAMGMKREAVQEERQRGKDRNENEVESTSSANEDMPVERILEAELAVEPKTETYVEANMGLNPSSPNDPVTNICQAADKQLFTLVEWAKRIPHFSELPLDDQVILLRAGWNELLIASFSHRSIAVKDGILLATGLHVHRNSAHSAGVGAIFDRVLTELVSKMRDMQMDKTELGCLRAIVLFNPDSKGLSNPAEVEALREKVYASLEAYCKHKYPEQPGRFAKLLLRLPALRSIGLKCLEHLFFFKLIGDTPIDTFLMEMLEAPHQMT

EC50 (HL-60) [µM]	Kd [4] [µM]	EC50 [5]	Compound	IC50 (Mus musculus) [µM]	other results
0.1	–	–	Cc1cc2c(cc1Sc1ccc(C(=O)O)cn1)C(C)(C)CCC2(C)C	1	Kd [1]: Not Active; Kd [2]: Not Active; Kd [3]: Not Active
–	1	–	Cc1cc2c(cc1Sc1ncc(C(=O)O)s1)C(C)(C)CCC2(C)C	–	–
–	10	–	Cc1cc2c(cc1S(=O)(=O)c1ccc(C(=O)O)cc1)C(C)(C)CCC2(C)C	–	–
0.2	10	Not Active	Cc1cc2c(cc1Sc1ccc(C(=O)O)cc1)C(C)(C)CCC2(C)C	0.91	–
–	> 10	0.34 µM	CC1(C)CCC(C)(C)c2cc(Sc3ccc(C(=O)O)cc3)ccc21	–	–
–	10	–	Cc1cc2c(cc1[S+]([O-])c1ccc(C(=O)O)cc1)C(C)(C)CCC2(C)C (stereo not given)	–	EC50 [6]: Not Active
